{"source": "ChEMBL document CHEMBL4813921", "about": "“Optimization of WZ4003 as NUAK inhibitors against human colorectal cancer” (Eur J Med Chem, 2021)", "key": {"HCT-116": {"test_system": "HCT-116", "assay": "Inhibition of colony formation in human HCT-116 cells measured after 14 days by crystal violet staining based microcopic analysis", "assay_type": "functional, cell-based", "conditions": "dose 0.5-2 µM, time 14.0 day", "summary_of_the_method": "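Clonogenic assay with 14-day exposure to a range of compound concentrations; colonies stained with crystal violet and imaged by microscopy; compared with untreated cells.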"}, "U2OS": {"test_system": "U2OS", "assay": "Antiproliferative activity against human U2OS cells assessed as reduction in cell viability at 10 uM measured after 1 to 5 days by MTT assay", "assay_type": "functional", "conditions": "time 1-5 day", "summary_of_the_method": "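MTT viability read daily over 1–5 days of exposure to 10 μM compound; mean ± SD, n = 3.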"}}, "data": [{"smiles": "CCC(=O)Nc1cccc(Oc2nc(Nc3ccc(N4CCN(C)CC4)cc3)ncc2Cl)c1", "values": [{"measurement": "inhibition", "setting": "HCT-116", "value": "Dose-Dependent Effect"}, {"measurement": "inhibition at 10 µM", "setting": "U2OS", "value": 67.2, "unit": "%"}]}]}
